Assay results published in article PMC9053626 (RSC Advances, 2020).

Assays:
4T1 cells = test: MTT cytotoxicity assay; assay type: cell-based, murine; details: Mus musculus
How it was run: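 4T1 cells grown in 1640 medium with 5% FBS and 1% penicillin/streptomycin at 37 °C, 5% CO2. Seeded at 2000 cells/well for 24 h, then exposed to a range of test concentrations for 48 h or 72 h. Washed twice with cold PBS, given fresh medium plus MTT for 4 h, formazan dissolved in DMSO, A570 read. Inhibition rate calculated relative to untreated control absorbance.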

[1] = tested on: 4T1 cell tumor-bearing xenograft model; test: In vivo antitumor study and histological evaluation; design: species or system female BABL/c mice
How it was run: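 Orthotopic 4T1 model: 0.1 mL of 4T1 cells (1 × 107 mL−1) injected into the fourth pair of breast pads. At 50–100 mm3 tumours, mice randomised into three groups (n = 6). Killed day 14; heart, liver, lung, spleen, kidney and tumour fixed in 10% formaldehyde for H&E.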

[2] = release medium vs anhydrous ethanol; cited from earlier work

With `C[C@H]1[C@@H](O)O[C@@H]2O[C@@]3(C)CC[C@H]4[C@H](C)CC[C@@H]1[C@@]24OO3` [DHA-Sol, Dihydroartemisinin] the IC50 (4T1 cells; 4T1, 48 h) was 2310 ± 100 nM, the IC50 (4T1 cells; 4T1, 72 h) was 620 ± 20 nM and the tumor volume ([1]; after 14 days, i.v. 0.07 mmol DHA kg^−1 on days 1, 3, 5, 7, 9, saline group 3309.68 ± 441.61) was 867.27 ± 117.43 mm^3. For the same molecule, the “body weight change versus saline group” value ([1]; end of the experiment, p > 0.1) was “a significant change in the body weight of rats was not observed”, the “survival of mice during the experiment” value ([1]; n = 6 per group, 0.07 mmol DHA kg^−1 i.v. five times) was “two mice treated with the DHA-Sol group died during the experiment” and the “stability of DHA in the release medium” value [2] was “degraded quickly in the release medium”.
